Experimental findings from PubChem BioAssay AID651775 (Broad Institute, 2012) are described below.

This test concerns SK-MEL-5 TRPM1 promoter luciferase, 24 h. Description: activators of MITF-driven TRPM1 promoter, dose response, cell-based, SK-MEL-5, luciferase, dry powder (AID 651775). A digest of the protocol: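 Buffer or medium: Phenol red-free DMEM plus 10% heat-inactivated FBS | Test system: TRPM1 promoter-luciferase reporter stably expressed in SK-MEL-5 melanoma cells | Input: 2000 cells per well | Times: Compound added day after seeding, 24 h exposure at 37 °C | Measured by: SteadyGlo luciferase luminescence after 5 min room-temperature incubation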

With `CC(C)(C)C(=O)N1CCN(c2nc3ccccc3s2)CC1`, the AC40 was 912 nM.
Regarding `CCN(CC)c1ccc(Nc2nc(-c3cccnc3)cs2)cc1`, the AC40 was 515 nM.
Consider `COc1ccc(NC(=O)c2ccc3[nH]c(C)c(C)c3c2)cc1`, for which the AC40 is 1930 nM.
`CSc1nc2ccc(NC(=O)c3cccs3)cc2s1`: the AC40 is 465 nM.
Regarding `Cc1cc2ncc(-c3ccc(Cl)cc3)c(N)n2n1`, the AC40 was 1770 nM.
For `O=C(Nc1cccc(F)c1)NC1CCCCCCC1`, the AC40 was 984 nM.
The figure for `O=C(NCCc1cccs1)c1ccc(Cl)c(Cl)c1` is 615 nM; for `C=CCNc1nc(-c2ccc(Cl)cc2)cs1` it is 219 nM.
For the molecule `CCCN(CCC)c1ncnc2c1cnn2-c1ccc(OC)cc1`, the AC40 was 39 nM.
In the case of `c1ccc(-c2ccc(-c3cnc4n3CCCCC4)cc2)cc1`, the AC40 is 2290 nM.
On to `Cc1ccc(C(=O)Nc2cccc(O)c2)cc1S(=O)(=O)N1CCCCCC1`, for which the AC40 is 1010 nM.
In the case of `COC(=O)C(C)N1C(=O)S/C(=C/c2cc(C)n(C(C)C)c2C)C1=O` (stereo not drawn), the AC40 is 541 nM.
Regarding `c1ccc2c(Nc3nnc(-c4ccncc4)s3)cccc2c1`, the AC40 is 1130 nM.
With `Fc1ccccc1COc1ccc(C(=S)N2CCCC2)cc1`, the AC40 is 1320 nM.
`COc1cccc(NC(=O)C(=O)NCCC2CCCCN2S(=O)(=O)c2cccs2)c1` (stereo not drawn): the AC40 was 2070 nM.
In the case of `Cc1ccc(NC(=O)c2ccc3ccccc3n2)cc1S(=O)(=O)N(C)C`, the AC40 was 462 nM.
On to `COc1ccc(C(=O)NCCn2ccc3ccccc32)cc1`, for which the AC40 was 531 nM.
In the case of `Cc1nn2c(-c3ccccc3)ccnc2c1-c1ccccc1`, the AC40 is 824 nM.
Take `c1ccc(CSc2ccc(-c3ccc4c(c3)OCO4)nn2)cc1`: the AC40 is 974 nM.
The figure for `CC(=O)Nc1nnc(COc2ccc(Cl)cc2)s1` is 589 nM; for `O=C(Oc1ccc2ccccc2c1Cl)N1CCCCCC1` it is 113 nM.
For the molecule `COc1cc(/C=N/O)ccc1OCc1ccccc1Cl`, the AC40 was 180 nM.
Turning to `C/C(=N\OCc1ccc(C#N)cc1)c1ccc(S(=O)(=O)N(C)C)cc1`, the AC40 is 7800 nM.
